SIRT5 block – blocks human SIRT5 desuccinylation of peptide | Purified SirT5, succinyl-peptide AMC, trypsin-coupled fluorescence | inhibition, % at 15 µM | 330,000 compounds, 1.1% hits; in the data active = inhibition above about 15%; inconclusive = no clear call, values can overlap the other calls
Target sequence (Q9NXA8 whole entry, looked up): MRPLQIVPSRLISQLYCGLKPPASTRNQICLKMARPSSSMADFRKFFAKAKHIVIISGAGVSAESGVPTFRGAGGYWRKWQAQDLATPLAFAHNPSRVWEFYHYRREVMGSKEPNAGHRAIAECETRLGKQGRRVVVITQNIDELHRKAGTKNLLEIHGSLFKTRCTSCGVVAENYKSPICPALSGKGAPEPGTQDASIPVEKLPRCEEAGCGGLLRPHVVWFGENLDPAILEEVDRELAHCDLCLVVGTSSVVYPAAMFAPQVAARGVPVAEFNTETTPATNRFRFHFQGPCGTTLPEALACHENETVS
PGC1a acetyl inh – modulators of PGC1a acetylation | U2OS PGC1a acetylation, AlphaScreen anti-acetyl-lysine; with virally co-expressed GCN5 acetyltransferase | inhibition, % at 15.6 µM | 350,000 compounds, 0.17% hits | AID 651687;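 active = every replicate shows inhibition of at least 40%; inconclusive = mean inhibition at least 40% but some replicate below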
rRNA inh HTS – inhibits bacterial ribosomal RNA function over humanized ribosomes. E. coli WT GFP vs humanized-ribosome RFP mutants, fluorescence, 24 h; hits give low values; DMSO median 0, no signal -100. GFP signal change (wild-type ribosome), % (concentration not given with the values). 350,000 compounds, 1.6% hits;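 active = significant combined selectivity score with lowered wild-type GFP, culture density cut under 30%, mutant RFP and density less affected; inactive = any of these conditions unmet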
S100A4 MyoIIA – S100A4-myosin IIA interaction inhibition. P26447. AID 652163. S100A4/TAMRA-MyoIIA peptide fluorescence polarization. inhibition, % at 10.7 µM. 360,000 compounds, 0.14% hits;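 active = mean inhibition of at least 70% across replicates, with every replicate also reaching that level; inconclusive = mean inhibition reaches 70% but some replicates fall short; inactive = mean inhibition below 70%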
Target sequence (P26447 whole entry, looked up): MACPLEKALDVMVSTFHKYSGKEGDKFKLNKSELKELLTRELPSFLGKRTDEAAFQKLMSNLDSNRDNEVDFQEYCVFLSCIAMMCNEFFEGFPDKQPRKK
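Test system: S100A4 monomer protein; Medium: HEPES pH 7.2 with CaCl2, KCl, NaCl, DTT, Triton; Probe or stimulus: TAMRA-labelled myosin IIA heavy-chain peptide probe, 5 nM; Doses: one dose per compound; Times: polarization read 5 min after assay mix addition, stable 5–60 min; Benchmarks: neutral control DMSO, positive control TFP.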
Cneo AK release – causes C. neoformans cell lysis. AID 651654. 360,000 compounds, 0.2% hits. lysis activity, % at 15 µM. adenylate kinase release luminescence, 4 h; normalised: neutral wells 0, clomiphene wells 100;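 active = mean lysis activity across replicates of at least 80%, whatever share of replicates individually reach that level; inactive = mean lysis activity below 80%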
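Material: C. neoformans cells; Schedule: 4 h static compound exposure, 37 °C, read 1 h post-reagent; Measured by: adenylate kinase release luminescence; Read-out: signal increase indicating cell lysis; Controls: Clomiphene as positive lysis control.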
C2C12 statin – suppressors of simvastatin-induced myotoxicity in C2C12 myotubes; ATP luminescence, 48 h; scaled: DMSO 0, geranylgeraniol control 100; rescue of ATP level, % at 7.49 µM; 330,000 compounds, 0.78% hits;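 active = mean ATP rescue above about 67%, or every replicate alone reaching that limit, limit read from the data, passing the limit was not always enough; inconclusive = no clear call, values can overlap the other calls; inactive = mean under the limit and some replicate under it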;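 also: myotubes were challenged with 10 µM simvastatin during compound exposure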
Hits are given with their value; – = inactive; ? = inconclusive; · = not tested or not shown; + = active, no number; ! = not confirmed by another sample. An excerpt weighted towards active compounds, which were near 3% of everything screened.

SMILES	SIRT5 block	PGC1a acetyl inh	rRNA inh HTS	S100A4 MyoIIA	Cneo AK release	C2C12 statin
CC(C)c1oc(=O)cc2c1[C@@H](O)[C@H]1OC(=O)[C@@]3(C)CC[C@@H](O)[C@@]2(C)C13 (stereo partly drawn)	·	·	–	–	–	–
COC(=O)[C@@H]1[C@@H](CO)[C@@H]2Cn3c(ccc(-c4ccc(F)cc4)c3=O)[C@H]1N2Cc1ccccc1	–	·	–	–	–	–
O=C1NC(=O)N(Cc2ccccc2)C(=O)/C1=C\C=C\c1ccco1	–	–	–	–	–	–
C[C@H](CO)N1C[C@H](C)[C@@H](CN(C)C(=O)Oc2ccccc2)OCc2ccccc2-c2c(n(C)c3ccccc23)C1=O	·	·	–	·	·	·
C[C@@H]1CN([C@@H](C)CO)C(=O)CCCn2nncc2CO[C@H]1CN(C)C(=O)Oc1cccc2ccccc12	–	–	–	–	88!	–
C[C@H]1[C@@H](OS(=O)(=O)O)C[C@@H]2C[C@H]([C@@H](O)c3cc(=O)[nH]c(=O)[nH]3)NC3=NC[C@H]1N32	·	94	·	·	–	–
O=C(O)[C@@H]1[C@@H](CO)[C@@H]2Cn3c(ccc(-c4cncnc4)c3=O)[C@H]1N2C(=O)NC1CCCC1	–	·	–	–	–	–
O=C1NC(=O)N(Cc2ccco2)C(=O)/C1=C/C=C/c1ccco1	15	·	–	–	·	·
CC(C)c1oc(=O)cc2c1[C@@H](O)[C@H]1OC(=O)[C@@]3(C)C[C@@H](O)[C@@H](O)[C@@]2(C)C13 (stereo partly drawn)	–	·	–	–	–	96
Cc1cccc(OP(=O)(Nc2ccc(F)cc2)Oc2cccc(C)c2)c1	–	·	–	–	·	·
COC(=O)[C@@H]1[C@@H](CO)[C@@H]2Cn3c(ccc(-c4ccccc4)c3=O)[C@H]1N2CC1CCOCC1	–	–	–	–	–	–
COc1cccc(CC(=O)N(C)C2CCCN(Cc3ccccc3F)C2)c1 (stereo not drawn)	18	–	–	–	–	–
COc1ccc(CCn2c(O)c(C=Nc3ccc(F)cc3)c(=O)[nH]c2=O)cc1OC	16	–	–	–	–	·
COc1ccc(CC2C(=O)NC(C)C(=O)N(C)C3C(=O)N(C)C(Cc4ccc(O)c(c4)Oc4ccc(cc4)C3O)C(=O)NC(C)C(=O)NC(C)C(=O)N2C)cc1 (stereo not drawn)	·	76	–	–	·	·
C=CCN1[C@@H]2CN(C(C)=O)C[C@H]1C2c1ccccc1 (stereo partly drawn)	·	·	–	·	·	·
CC1CC(C)(O)CC(C(O)CC2CC(=O)NC(=O)C2)C1=O (stereo not drawn)	·	77	–	–	·	·
CCC(=Nc1ccc2c(c1)CCC2)c1c(O)n(C)c(=O)n(C)c1=O	·	–	·	·	–	112
CC(C)NC(=O)N1C[C@@H]2C(c3ccccc3)[C@H](C1)N2CC1CC1 (stereo partly drawn)	·	·	–	·	·	·
c1ccc(CN2CCN(Cc3ccc4ccccc4c3)CC2)cc1	–	·	–	–	–	–
COC(=O)[C@H]1[C@H](CO)[C@H]2Cn3c(ccc(-c4ccccc4)c3=O)[C@@H]1N2CCc1ccccc1	–	·	–	–	–	–
CCCCC(=O)N/N=C/c1c(O)n(CCc2ccccc2)c(=O)[nH]c1=O	–	–	–	–	–	·
CCOC(=O)[C@@H]1[C@@H]2NC(=S)N(C)[C@@]1(COCc1ccc(OC)cc1)Oc1ccccc12	–	–	·	–	–	·
COc1ccc(F)cc1C(=O)C1CCCN(Cc2ccc(O)cc2)C1 (stereo not drawn)	17	–	–	–	–	–
O=C1NC(=S)N(c2ccc(Cl)cc2)C(=O)/C1=C/N1CCN(C(=O)c2ccco2)CC1	·	–	·	·	·	77
CS(=O)(=O)N1C[C@@H]2C(c3ccc(Br)cc3)[C@H](C1)N2CC1CC1 (stereo partly drawn)	·	·	–	·	·	·
SMILES	SIRT5 block	PGC1a acetyl inh	rRNA inh HTS	S100A4 MyoIIA	Cneo AK release	C2C12 statin
C[C@H]1CN([C@@H](C)CO)C(=O)CCCn2nncc2CO[C@@H]1CN(C)C(=O)Oc1cccc2ccccc12	–	–	–	–	–	–
CC1CCOC(=O)C=CC=CC(=O)OC2CC3OC4C5OC5(C)C(O)CC4(COC(=O)C1O)C2(C)C31CO1 (stereo not drawn)	–	77	·	–	·	·
O=C1NC(=S)N(c2ccc(F)cc2)C(=O)/C1=C\c1ccoc1	·	–	·	·	–	–
COC(=O)[C@H]1[C@H](CO)[C@H]2Cn3c(ccc(/C=C/c4ccccc4)c3=O)[C@@H]1N2C(=O)C1CC1	–	·	–	–	–	–
CC[C@H](C)[C@@H]1NC(=O)CNC(=O)c2csc(n2)[C@H](C(C)(C)O)OC(=O)C(C)(C)[C@H](CCCC(C)(Cl)Cl)OC(=O)c2csc1n2	–	60	–	–	279	–
O=C(O)[C@H]1[C@H](CO)[C@H]2Cn3c(ccc(C4=CCCC4)c3=O)[C@@H]1N2C(=O)Cc1ccccn1	–	·	–	–	–	–
O=C(Cc1ccccc1)N1CC2(C1)[C@H](c1ccccc1)[C@@H](CO)N2Cc1cccc(F)c1	–	–	–	–	·	·
O=C1/C(=C\c2ccccc2)C2OCC=C3CN4CCC56c7ccccc7N1C5C2C3CC46 (stereo not drawn)	–	–	–	–	–	137
CCC1CN2CCc3cc(OC)c(OC)cc3C2CC1CC1NCCc2c1[nH]c1ccc(O)cc21 (stereo not drawn)	·	70	–	–	·	·
CCN1/C(=C/C=C/C2=[N+](CC)c3ccccc3C2(C)C)C(C)(C)c2ccccc21	–	–	–	+	–	–
COc1ccc(Oc2cc(NC(=O)c3nn(C)cc3[N+](=O)[O-])cc([N+](=O)[O-])c2)cc1	–	78	–	–	–	97
N#CC1=C(N)Oc2c(c(=O)sc3ccccc23)C1c1ccncc1 (stereo not drawn)	16	–	–	–	·	·
O=P(Nc1ccccc1)(Nc1ccccc1)Oc1cccc(Cl)c1	–	–	–	–	–	97
C[C@]12C=CC(=O)C=C1CC[C@@H]1[C@@H]2CC[C@]2(C)C(=O)CC[C@@H]12	–	–	-23	–	–	–
O=P(Nc1cccnc1)(Oc1ccccc1Cl)Oc1ccccc1Cl	–	·	-33	–	·	·
CN1CCN(c2nccc3c2ncn3C)CC1	·	–	·	·	–	101
C/C=C/c1ccc(C2[C@@H]3CN(C(=O)c4cnccn4)C[C@H]2N3)cc1 (stereo partly drawn)	–	–	–	–	·	·
CN1/C(=C\C=C2C(=O)NC(=O)NC2=O)C(C)(C)c2ccccc21	–	–	–	–	·	·
CC(=O)N1C[C@@H]2C(c3ccc(Br)cc3)[C@H](C1)N2CC1CC1 (stereo partly drawn)	·	·	–	·	·	·
CC(=NCc1cccnc1)c1c(O)n(C2CCCCC2)c(=O)[nH]c1=O	·	–	·	·	–	113
O=c1c2ccccc2nc(/C=C/c2ccc3c(c2)OCO3)n1-c1ccccc1	–	·	–	–	–	·
O=c1c2ccccc2nc(/C=C/c2ccccn2)n1-c1ccccc1	–	–	–	–	–	–
CC=Cc1ccc2n(c1=O)C[C@H]1[C@H](CO)[C@@H](C(=O)N(C)C)N[C@@H]21 (mixture of isomers)	–	–	–	–	–	–
CCCCC(=O)N/N=C/c1c(O)n(Cc2ccc(F)cc2)c(=O)[nH]c1=O	–	·	-27	–	·	·
